# Data taken from ChEMBL document CHEMBL4706740, “Structure-Activity Study of Nitazoxanide Derivatives as Novel STAT3 Pathway Inhibitors” (ACS Med Chem Lett, 2021).
# Assays:
# [1] = Cytotoxicity against human HeLa cells assessed as inhibition of cell viability at 10 uM measured after 48 hrs by MTT assay; format: cell-based; details: read-out: INH
# [2] = target: Signal transducer and activator of transcription 3 (Homo sapiens) (UniProt P40763); assay: Inhibition of IL-6 induced STAT3 transcriptional activity in human HEK-Blue IL-6 cells assessed as secreted embryonic alkaline phosphatase reporter gene expression at 10 uM by microplate reader; format: cell-based
# In short: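 Single-concentration screen in HEK-Blue IL-6 cells: % inhibition of the SEAP reporter read-out of STAT3 pathway activity, with viability checked by MTT in parallel. Values are averages of three independent experiments.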
# [3] = Half life in Sprague-Dawley rat at 5 mg/kg, iv; format: ADME, organism-based; details: in vivo
# In short: (§1)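 Rats, n = 3 per group, received a single dose either intragastrically (25 mg/kg) or intravenously (5 mg/kg). Plasma concentration–time curves were used to derive t1/2α, t1/2β, Vd/F, CL/F, AUC0–∞, Tmax and Cmax. Absolute oral bioavailability was calculated from the ig and iv data.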
# [4] = Cmax in Sprague-Dawley rat at 5 mg/kg, iv; format: ADME, organism-based; set-up: route intravenous, dose 5 mg/kg; details: in vivo; in short: as §1
# [5] = AUC (0 to infinity) in Sprague-Dawley rat at 5 mg/kg, iv; format: ADME, organism-based; set-up: route intravenous, time infinity, dose 5 mg/kg; details: in vivo; in short: as §1
# [6] = Absolute bioavailability in Sprague-Dawley rat at 25 mg/kg, IG; format: ADME, organism-based; details: in vivo, po; in short: as §1
# [7] = Elimination Half life in Sprague-Dawley rat at 5 mg/kg, iv; format: ADME, organism-based; details: in vivo, read-out: beta t1/2 (converted); in short: as §1
# [8] = Half life in Sprague-Dawley rat at 25 mg/kg, IG; format: ADME, organism-based; details: in vivo, po; in short: as §1
# [9] = AUC (0 to infinity) in Sprague-Dawley rat at 25 mg/kg, IG; format: ADME, organism-based; set-up: route […], time infinity, dose 25 mg/kg; details: in vivo, po; in short: as §1
# [10] = Tmax in Sprague-Dawley rat at 25 mg/kg, IG; format: ADME, organism-based; details: in vivo, po
# [11] = Apparent volume of distribution in Sprague-Dawley rat at 5 mg/kg, iv; format: ADME, organism-based; details: in vivo; in short: as §1
# [12] = Elimination Half life in Sprague-Dawley rat at 25 mg/kg, IG; format: ADME, organism-based; details: in vivo, po, read-out: beta t1/2 (converted); in short: as §1
# [13] = Cmax in Sprague-Dawley rat at 25 mg/kg, IG; format: ADME, organism-based; set-up: route […], dose 25 mg/kg; details: in vivo, po; in short: as §1
# [14] = Apparent oral clearance in Sprague-Dawley rat at 25 mg/kg, IG; format: ADME, organism-based; details: in vivo, read-out: CL/F (converted); in short: as §1
# [15] = Apparent volume of distribution in Sprague-Dawley rat at 25 mg/kg, IG; format: ADME, organism-based; details: in vivo, po
# [16] = test system: HeLa; assay: Cytotoxicity against human HeLa cells assessed as inhibition of cell viability measured after 48 hrs by MTT assay; format: functional, cell-based
# In short: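 Growth was read by MTT assay and IC50 taken from dose–response curves. Values are averages of three independent experiments.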
# [17] = Cytotoxicity against human HEK 293T cells assessed as cell growth inhibition at 10 uM measured after 48 hrs by MTT assay; format: cell-based
# [18] = Cytotoxicity against human HEK 293T cells assessed as cell growth inhibition at 50 uM measured after 48 hrs by MTT assay; format: cell-based
# Chain of Signal transducer and activator of transcription 3 (Homo sapiens) (P40763 whole entry): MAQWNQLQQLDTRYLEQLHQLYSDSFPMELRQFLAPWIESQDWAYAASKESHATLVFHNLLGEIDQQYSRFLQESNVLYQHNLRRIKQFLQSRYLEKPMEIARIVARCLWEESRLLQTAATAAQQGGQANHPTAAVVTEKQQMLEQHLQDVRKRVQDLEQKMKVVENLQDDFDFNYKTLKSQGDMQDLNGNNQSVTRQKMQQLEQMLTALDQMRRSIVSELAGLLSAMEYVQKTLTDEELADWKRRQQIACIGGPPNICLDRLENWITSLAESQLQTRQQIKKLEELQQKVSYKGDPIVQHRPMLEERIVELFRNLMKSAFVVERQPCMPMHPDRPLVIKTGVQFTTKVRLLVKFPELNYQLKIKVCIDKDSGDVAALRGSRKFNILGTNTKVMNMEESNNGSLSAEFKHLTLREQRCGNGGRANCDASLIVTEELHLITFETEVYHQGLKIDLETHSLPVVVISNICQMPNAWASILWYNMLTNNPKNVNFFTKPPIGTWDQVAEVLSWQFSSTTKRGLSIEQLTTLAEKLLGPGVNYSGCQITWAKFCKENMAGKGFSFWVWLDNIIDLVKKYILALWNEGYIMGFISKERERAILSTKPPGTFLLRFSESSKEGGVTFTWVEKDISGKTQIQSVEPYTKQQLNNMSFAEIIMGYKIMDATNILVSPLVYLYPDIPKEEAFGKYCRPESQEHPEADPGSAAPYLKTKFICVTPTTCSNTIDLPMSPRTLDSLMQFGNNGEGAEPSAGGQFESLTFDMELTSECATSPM
smiles,measurement,setting,value
O=C(Nc1ncc([N+](=O)[O-])s1)c1ccccc1Br,"cytotoxicity at 48 h, 10 µM",[1],-10.1%
same,inhibition,[2],25.1%
O=C(Nc1ncc([N+](=O)[O-])s1)c1ccc(C(F)(F)F)cc1,half-life,[3],3.6 min
same,Cmax,[4],28100 ng/mL
same,AUC(0-inf),[5],89.4 µg·h/mL
same,bioavailability,[6],87.4%
same,half-life,[7],2.3 h
same,half-life,[8],1.9 h
same,AUC(0-inf),[9],391 µg·h/mL
same,Tmax,[10],4 h
same,Vd/F,[11],0.5 L/kg
same,half-life,[12],11.1 h
same,Cmax,[13],20700 ng/mL
same,CL/F,[14],0.833 mL/min/kg
same,Vd/F,[15],0.5 L/kg
O=C(Nc1ncc([N+](=O)[O-])s1)c1ccc(N2CCOCC2)cc1,"cytotoxicity at 48 h, 10 µM",[1],50.6%
same,inhibition,[2],9%
C#CCN(C(=O)c1ccc(C(F)(F)F)cc1)c1ncc([N+](=O)[O-])s1,inhibition,[2],9.1%
CC(C)(C)c1ccc(C(=O)Nc2ncc([N+](=O)[O-])s2)cc1,inhibition,[2],43.7%
CN1CCN(c2ccc(C(=O)Nc3ncc([N+](=O)[O-])s3)cc2)CC1,inhibition,[2],-3.3%
COc1ccc(C(=O)Nc2ncc([N+](=O)[O-])s2)cc1,inhibition,[2],14.9%
CS(=O)(=O)c1ccc(C(=O)Nc2ncc([N+](=O)[O-])s2)cc1,inhibition,[2],5.3%
Cc1ccccc1C(=O)Nc1ncc([N+](=O)[O-])s1,inhibition,[2],36.4%
NS(=O)(=O)c1ccc(C(=O)Nc2ncc([N+](=O)[O-])s2)cc1,inhibition,[2],-9.7%
O=C(Nc1ncc([N+](=O)[O-])s1)c1ccc(O)c(O)c1,inhibition,[2],26.7%
O=C(Nc1ncc([N+](=O)[O-])s1)c1ccc(O)cc1,inhibition,[2],20.9%
O=C(Nc1ncc([N+](=O)[O-])s1)c1ccc(O)cc1O,inhibition,[2],15.5%
O=C(Nc1ncc([N+](=O)[O-])s1)c1ccc(S(=O)(=O)Nc2ccccc2)cc1,inhibition,[2],9%
O=C(Nc1ncc([N+](=O)[O-])s1)c1cccc(O)c1,inhibition,[2],28.5%
O=C(Nc1ncc([N+](=O)[O-])s1)c1ccccc1,inhibition,[2],35.5%
O=C(Nc1ncc([N+](=O)[O-])s1)c1ccccc1Cl,inhibition,[2],23%
O=C(Nc1ncc([N+](=O)[O-])s1)c1ccccc1F,inhibition,[2],22.1%
O=C(Nc1ncc([N+](=O)[O-])s1)c1ccccc1[N+](=O)[O-],inhibition,[2],19%
O=C(Nc1ncc([N+](=O)[O-])s1)c1ccccc1O [TIZOXANIDE],IC50,[16],29.8 µM
same,"cytotoxicity at 48 h, 10 µM",[1],12.7%
same,"inhibition at 48 h, 10 µM",[17],-5.7%
same,"inhibition at 48 h, 50 µM",[18],21.6%
C[C@H](NC(=O)/C(C#N)=C/c1cccc(Br)n1)c1ccccc1 [WP 1066],IC50,[16],4.2 µM
same,"inhibition at 48 h, 10 µM",[17],79.9%
same,"inhibition at 48 h, 50 µM",[18],97.2%
